PMI act – increases human mannose-6-phosphate isomerase activity | P34949 | activation factor at 20 µM | purified human PMI, coupled resazurin fluorescence, 20 min; hits give high values; 1 = vehicle control, 0 substrate-free wells | hit rate 0.005% among 190,000;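 active = activation factor of 2 or more at 20 µM, relative to plate controls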
Target sequence (P34949 whole entry, looked up): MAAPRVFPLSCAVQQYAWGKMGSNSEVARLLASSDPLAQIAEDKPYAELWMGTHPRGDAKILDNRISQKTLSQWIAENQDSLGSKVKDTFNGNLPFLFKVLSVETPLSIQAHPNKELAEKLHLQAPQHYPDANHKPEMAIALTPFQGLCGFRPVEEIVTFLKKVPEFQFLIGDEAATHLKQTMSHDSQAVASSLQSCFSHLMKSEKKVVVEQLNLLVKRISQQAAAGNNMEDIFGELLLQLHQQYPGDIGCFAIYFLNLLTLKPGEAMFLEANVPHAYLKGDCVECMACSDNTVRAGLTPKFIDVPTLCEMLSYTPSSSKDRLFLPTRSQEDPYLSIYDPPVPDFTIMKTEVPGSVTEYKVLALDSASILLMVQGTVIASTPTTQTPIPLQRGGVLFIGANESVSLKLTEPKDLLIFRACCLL
bCat KO growth – beta-catenin-lacking colon tumor cell growth suppression. viability, % at 10 µM. HCT116 beta-catenin knockout viability, CellTiter-Glo, 60 h; hits give low values. hit rate 1.5% among 140,000;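 active = viability at or under a set limit, the compound median less 4 SD, cut at about 6% in these data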;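 also: 0% = Hyamine 1622 control at 20 µM and 100% = untreated cell control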
PMI act satM6P – PMI (human) activation, high substrate | hit rate 0.34% among 190,000 | P34949 | coupled PMI enzyme assay, resazurin fluorescence, 20 min; hits give high values; 1 = untreated enzyme, 0 = substrate-free blank | activation factor at 20 µM | AID 1216;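 active = activation factor of 2 or more at 20 µM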
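Test system: human phosphomannose isomerase with PGI, G6PDH, diaphorase coupling enzymes; Amount: PMI at 15 ng/mL final; Reagent: Mannose-6-phosphate 1.0 mM (near-saturating) plus 0.22 mM NADP+; Timing: 20 min, room temperature; Technique: resorufin fluorescence at Ex 544/Em 590 nm; Dosing: 20 µM single dose.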
HCT116 PTEN-null – growth suppressors of cells with PTEN tumor suppressor deletion. HCT116 PTEN-null viability, CellTiter-Glo, 60 h; hits give low values. viability, % at 10 µM. hit rate 1.2% among 140,000;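 active = viability at or below a set limit, 4 SD under the median of all tested compounds, cut at about 3.7% in these data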;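 also: PTEN knockout HCT116 line with beta catenin targeted HCT116 as companion control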
L major viab – reduces viability of Leishmania major promastigotes; resazurin fluorescence viability; inhibition, % at 10 µM; hit rate 9% among 200,000; AID 1063; in the data active = inhibition above about 50%;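 also: promastigotes grown with compound for 44 hours at 28 °C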
An asterisk follows results filed as active; x = not tested or not shown. Hits are enriched below; roughly 9.6% of the tested compounds scored in any of these assays.

SMILES	PMI act	bCat KO growth	PMI act satM6P	HCT116 PTEN-null	L major viab
CN(C1=C(NC(=O)c2ccc(Cl)cc2)C(=O)c2ccccc2C1=O)c1ccccc1	0.7	1.6*	0.7	1.6*	64*
O=C(Nn1cc(C(=O)Nc2ccccc2F)c2ccccc2c1=O)c1cnccn1	1	x	0.9	x	74*
O=Cc1cc(N=Nc2ccccc2Cl)ccc1O	0.9	x	0.9	x	47
COc1ccc2[nH]c(=O)c(CN(C(=O)C3CCCO3)c3ccc(C)cc3)cc2c1 (stereo not drawn)	0.9	88	0.5	82	-2
CC(=O)Nc1cccc(/C(C)=N/NS(=O)(=O)c2ccccc2)c1	1	x	0.9	x	-3
CN(CC(=O)Nc1ccc(S(=O)(=O)N2CCCC2)cc1)CC(=O)Nc1cccc(F)c1	1	x	1	x	20
O=C(CSc1nnc(-c2ccccc2)n1Cc1ccco1)Nc1ccc2c(c1)OCCO2	1	100	1	104	37
C=CCC(C#Cc1ccccc1)[N+](C)(C)CC=C (stereo not drawn)	1	100	1.1	94	-1
CCOc1ccc(OCC)c(S(=O)(=O)NCCCN2CCOCC2)c1	1	102	1.1	97	-4
CCC(=O)NC(=S)Nc1ccc(NC(=O)c2ccc(Br)o2)cc1	0.9	x	1	x	7
CCN(CC)c1cnn(C/C(=N\OC)c2ccc(Cl)cc2)c(=O)c1Br	0.8	81	0.9	70	8
CCCN1C/C(=C/c2ccc3c(c2)OCO3)C(=O)/C(=C/c2ccc3c(c2)OCO3)C1	0.8	2.0*	0.9	2.2*	100*
CCC(C)(C)n1nnnc1CN(Cc1ccc(Cl)cc1)Cc1ccco1	0.8	44	0.8	46	56*
Cc1nnc(N/N=C/c2ccc(-c3ccccc3F)o2)n1N	1.4	x	0.7	x	48
CC(C)CC(=O)NC(=S)Nc1ccc(S(=O)(=O)N2CCN(C)CC2)cc1	0.9	102	0.9	99	67*
CCOc1ccc(-c2nc(C#N)c(NCc3ccc4c(c3)OCO4)o2)cc1	0.8	101	0.9	90	-3
O=C(Nc1ccc(S(=O)(=O)Nc2ccccc2)cc1)c1ccc(CN2CCOCC2)cc1	0.9	x	1	x	82*
NNc1nc2c(Cl)ccc(Cl)c2s1	0.9	83	0.9	94	98*
O=C(NNc1c2ccccc2nc2ccccc12)c1ccc(O)cc1	0.8	65	0.9	69	71*
O=S(CC1CC1(Cl)Cl)CC1CC1(Cl)Cl (stereo not drawn)	0.8	96	0.9	95	-3
CC1=NN(c2ccccc2)C(=O)/C1=C/C=C/c1ccc(N(C)C)cc1	0.9	x	0.8	x	68*
CCOc1ccc(S(=O)(=O)N(CC)CC)cc1NS(=O)(=O)c1ccc(F)c(F)c1F	0.9	90	1	88	60*
Cn1c(=O)c2c(nc(NCc3cccnc3)n2Cc2cccc(C(F)(F)F)c2)n(C)c1=O	0.9	55	1	58	95*
Cc1cc(OCCn2cc(/C(N)=N/O)c3ccccc32)ccc1Cl	0.9	73	0.9	69	-7
COc1ccc(Cl)cc1NC(=O)COC(=O)CNC(=O)c1ccc([N+](=O)[O-])c(C)c1	1	97	0.9	101	56*
SMILES	PMI act	bCat KO growth	PMI act satM6P	HCT116 PTEN-null	L major viab
Cn1c(CN2CCCCC2)nc2cc(NC(=O)c3cccs3)ccc21	1	74	1	75	13
COc1ccc(CN2C3CCCC2CC(NC(=O)Nc2ccccc2C)C3)cc1 (stereo not drawn)	1	81	1	92	85*
CS(=O)(=O)N1CCC(C(=O)NCc2ccc3c(c2)OCO3)CC1	1	x	1	x	-6
CCCCn1c(SCC(=O)Nc2cc(C(F)(F)F)ccc2Cl)nnc1C(CC)N(C)C (stereo not drawn)	1	88	1	84	82*
COc1ccc(Nc2nc(N3CCCC3)nc3ccccc23)c(OC)c1	0.8	1.4*	0.9	1.4*	100*
c1ccc(CN2CCC(Nc3nc(-c4cccnc4)nc4ccccc34)CC2)cc1	0.9	x	1	x	98*
C=C1CCC2C(C)(C)[C@H](O)CC[C@@]2(C)[C@@H]1COc1cc(=O)oc2ccccc12 (stereo partly drawn)	0.8	80	0.9	61	98*
Cc1ccc([N+](=O)[O-])c(OCCN2CCCCCC2)c1	0.9	22	1.1	21	97*
Cc1cccc(CN2CCN(C(c3ccccc3)c3ccc(Cl)cc3)CC2)c1 (stereo not drawn)	1.2	87	1.1	78	63*
CC(C)OC(=O)c1cc(C(=O)c2cc(F)ccc2O)coc1=N	0.9	95	1	96	-2
Cc1nn(-c2ccccc2)c(=S)c2ccccc12	1	95	1	93	71*
CCC(C)NC(=O)COC(=O)c1ccccc1OCC(=O)Nc1ccc(Br)cc1 (stereo not drawn)	1.1	8	1.2	24	-1
Cc1ccc(OCC(=O)NNC(=O)c2ccoc2C)c(Br)c1	1	97	1.1	97	72*

Assay outcomes from PubChem BioAssay.
